# Source: PubChem BioAssay
# This is a sample that favours compounds with a hit; in the whole collection about 6.6% have one here.
# PostGolgi yeast: growth inhibition of a yeast mutant, post-Golgi transport screen. inhibition, % at 10 µM. 98,000 compounds, 0.9% hits. AID 739. post-Golgi transport phenotypic cell assay;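 note: yeast cells grown in 1536-well plates; yeast grown about 18 h at 30C before absorbance read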
# Ecoli WT expand: E. coli BW25113 growth inhibition, expanded screen; OD600 absorbance; growth inhibition, % at 100 µM; 98,000 compounds, 0.15% hits;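 active = growth inhibition above about 50% at one test dose, limit read from the data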;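 note: growth measured after 20 h incubation at 37 °C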
# tolC growth inh: E. coli tolC mutant growth inhibition. 65,000 compounds, 2.2% hits. E. coli BW25113 tolC mutant growth, OD615. growth inhibition, % at 10 µM (by protocol). AID 573;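 active = growth inhibition at or above a cutoff equal to the mean over every tested compound plus 3 SD, cut at about 60% in these data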;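 note: growth measured after 20 h incubation at 37 °C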
#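 Test system: E. coli BW25113 ΔtolC::kan bacteria; incubation: 37 °C, 20 h exposure; medium: LB broth supplemented with 50 µg/mL kanamycin; read-out basis: percent growth inhibition; signal: A615 absorbance measurement; compound: 10 µM final, single dose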
# Her2 expr inh: lowers expression of human Her2 kinase | P04626 | SKBR-3 HER2 protein level, AlphaScreen, 18-24 h; stronger effect = lower value | HER2 level % of control, % at 10 µM | 65,000 compounds, 0.69% hits | AID 645;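 active = HER2 level under 5% of the carrier-only control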;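 note: 100% = DMSO carrier and 0% = 500 nM PU-H71 HSP90 inhibitor; lower value means stronger loss of Her2 protein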
# Target sequence (P04626 whole entry, looked up): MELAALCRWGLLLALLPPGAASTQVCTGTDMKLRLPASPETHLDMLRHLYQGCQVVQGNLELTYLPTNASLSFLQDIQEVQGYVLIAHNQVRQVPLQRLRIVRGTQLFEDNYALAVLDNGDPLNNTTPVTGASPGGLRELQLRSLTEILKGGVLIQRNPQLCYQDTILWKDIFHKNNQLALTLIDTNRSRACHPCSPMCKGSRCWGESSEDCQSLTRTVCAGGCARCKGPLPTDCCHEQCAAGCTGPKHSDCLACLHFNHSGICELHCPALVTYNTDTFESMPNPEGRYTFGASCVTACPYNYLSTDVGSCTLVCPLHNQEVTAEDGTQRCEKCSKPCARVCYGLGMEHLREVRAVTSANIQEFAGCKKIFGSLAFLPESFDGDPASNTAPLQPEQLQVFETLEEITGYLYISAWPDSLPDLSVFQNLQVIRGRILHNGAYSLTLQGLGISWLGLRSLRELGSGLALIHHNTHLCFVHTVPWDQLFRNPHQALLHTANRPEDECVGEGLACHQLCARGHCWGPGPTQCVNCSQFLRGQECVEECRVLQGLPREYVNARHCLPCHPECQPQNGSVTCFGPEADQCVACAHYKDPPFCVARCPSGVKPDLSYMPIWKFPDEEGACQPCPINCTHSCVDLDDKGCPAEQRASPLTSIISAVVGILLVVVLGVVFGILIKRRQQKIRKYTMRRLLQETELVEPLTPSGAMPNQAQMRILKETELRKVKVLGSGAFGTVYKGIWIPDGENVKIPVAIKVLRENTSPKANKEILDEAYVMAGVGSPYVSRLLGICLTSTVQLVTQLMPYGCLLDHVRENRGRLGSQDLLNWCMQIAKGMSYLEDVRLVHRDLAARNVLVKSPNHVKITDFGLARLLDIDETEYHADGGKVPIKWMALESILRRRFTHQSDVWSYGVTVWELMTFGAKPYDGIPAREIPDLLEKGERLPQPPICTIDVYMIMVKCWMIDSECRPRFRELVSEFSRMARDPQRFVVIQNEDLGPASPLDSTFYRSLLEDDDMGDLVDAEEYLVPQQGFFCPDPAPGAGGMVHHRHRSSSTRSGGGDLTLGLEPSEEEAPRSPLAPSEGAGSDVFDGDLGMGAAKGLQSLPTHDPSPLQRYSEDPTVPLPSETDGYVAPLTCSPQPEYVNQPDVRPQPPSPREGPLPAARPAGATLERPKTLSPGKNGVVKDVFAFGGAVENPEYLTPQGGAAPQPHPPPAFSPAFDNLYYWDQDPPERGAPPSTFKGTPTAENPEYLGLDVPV
# PostGolgi ctrl: growth of the yeast control strain, post-Golgi counter-screen; efflux-deficient yeast background strain, growth absorbance A615, 16 h; inhibition, % at 10 µM; 98,000 compounds, 5% hits; AID 738
# The depositor's hits bear a star; nt = no result given. Cut-off read from the data, not from the text of the source, unless noted: active = inhibition above about 30%; inactive = the rest.
SMILES,PostGolgi yeast,Ecoli WT expand,tolC growth inh,Her2 expr inh,PostGolgi ctrl
O=C(c1cc(-c2ccc(Cl)cc2)n(-c2ccc(Cl)cc2)n1)N1CCOCC1,9,-4,nt,nt,38*
O=C1CC(N2CCC(c3nc4ccccc4s3)CC2)C(=O)N1 (configuration not stated),-1,1,-9,79,9
Cc1ccc(CSc2nc3c(c(=O)[nH]2)CCC3)cc1,0,-13,8,nt,7
Cc1ccccc1NC(=O)CN1C(=O)COc2ccc(Cl)cc21,-9,-2,-2,78,8
COc1ccc(NC(=O)Nc2cc(C)ccc2OC(F)F)c(OC)c1,17,-11,-7,106,19
N#CC1=C(N)OC(c2ccccc2)=C(C#N)C1c1ccc2c(c1)OCO2 (configuration not stated),104*,-1,11,80,98*
O=C(CSc1nc2cc(Cl)ccc2s1)c1ccco1,-3,-2,41,-1.4*,14
C1CCC(Nc2nnnn2C2CCCCC2)CC1,-5,1,-16,101,6
COc1ccc(CNc2ccc(C(=O)O)cc2)cc1,9,-11,-22,-30*,4
Cc1cccc(OCCCCc2c(C)n[nH]c2C)c1,3,15,100*,88,18
O=C(NC1CCCCC1)N1CCN(C(c2ccccc2)c2ccccc2)CC1,-2,-5,nt,nt,16
COc1ccc(-n2c(SC(CN3CCCCC3)CN3CCCC3=O)nc3ccccc3c2=O)cc1 (configuration not stated),0,-12,nt,nt,31*
Cc1ccc(-c2csc3ncnc(SCC(=O)Nc4nnc(C)s4)c23)cc1,-5,-5,nt,nt,33*
O=C1C(Cl)=C(NCCc2ccccc2)C(=O)N1CCc1ccccc1,-12,-3,nt,nt,11
Nc1nonc1-n1nnc(C(=O)c2ccccc2)c1-c1ccccc1,0,3,3,93,14
CCn1c(COc2ccc(Cl)cc2)nnc1SCc1ccc(C#N)cc1,-10,-12,50,70,34*
O=C(Nc1ccc(CN2CCOCC2)cc1)c1ccc(-c2cc(Cl)ccc2Cl)o1,73*,-6,nt,nt,65*
Cn1cccc1C(=O)Nc1nc(-c2ccccn2)cs1,1,19,90*,113,6
COc1cccc2cc(C(=O)N(C)C3CCN(C)CC3)c(=O)oc12,-3,-1,-14,104,2
Cc1ccc(Cl)c(OCCCCN(C)Cc2ccccc2)c1,93*,12,nt,nt,34*
O=c1c2ccc(-c3nnc4n3-c3ccccc3SC4)cc2nc2n1CCCCC2,nt,nt,-6,84,nt
COC(=O)Nc1ccc(S(=O)(=O)N2c3ccccc3CCC2C)cc1 (configuration not stated),-2,4,21,67,34*
CCCn1c2c(c(O)c(C(=O)Nc3ccc(C)cn3)c1=O)CCCC2,nt,nt,-4,98,nt
CCCCC(=O)Nc1cccc(-c2nnc(-c3ccccc3)o2)c1,4,-5,68*,126,8
CCn1c(SCC(=O)N2CCOCC2)nc2oc3c(Cl)cc(Cl)cc3c(=O)c2c1=O,-6,1,18,-1.7*,10
SMILES,PostGolgi yeast,Ecoli WT expand,tolC growth inh,Her2 expr inh,PostGolgi ctrl
CC(C)Sc1oc(-c2ccco2)nc1S(=O)(=O)c1ccccc1,-6,-2,49,209,41*
O=C(c1ccco1)N1CCN=C1SCc1cccnc1,30*,-3,-19,87,-2
CC(C)(C)NC(=O)NC(=O)COC(=O)c1cc(=O)[nH]c2ccccc12,-24,5,nt,nt,8
CC(=O)Nc1cccc(-c2csc(Nc3cc(C)ccn3)n2)c1,1,11,nt,nt,31*
Cc1c(/C(O)=C2/C(=O)C(=O)N(CCCN3CCOCC3)C2c2ccncc2)cnn1-c1ccccc1 (configuration not stated),nt,nt,6,117,nt
CC(O)CCc1nc2ccc(C(=O)O)cc2[nH]1 (configuration not stated),10,-1,-10,-19*,2
Cc1cc(C)cc(NC(=O)CCN2CC(C)OC(C)C2)c1 (configuration not stated),4,8,-6,108,15
CCCC(O)(c1ccc(Cl)cc1)C(CN1CCOCC1)c1ccccc1 (configuration not stated),1,1,nt,nt,50*
CC1(C)Cc2c(sc3c2c(=N)n(Cc2ccco2)c(=O)n3Cc2ccc(F)cc2)CO1,14,-8,25,135,64*
COc1ccc(N2C(=O)NC(NC(=O)c3ccncc3)(C(F)(F)F)C2=O)cc1 (configuration not stated),4,-5,nt,nt,7
CCCn1c(N)c(Sc2ccc(Cl)cc2)c(=O)n(CCC)c1=O,0,8,37,82,2
N#Cc1nc(-c2ccc(F)cc2)oc1N1CCCC1,1,-6,1,138,8
Cc1ccc(C(c2nnnn2CCc2ccccc2)N2CCSCC2)cc1 (configuration not stated),nt,-20,64*,88,24
CC(C)CNC(=S)NC(=O)c1ccc([N+](=O)[O-])cc1,-1,14,nt,nt,32*
O=C(NNc1ccc(C2CCCCC2)cc1)C(O)(c1ccccc1)c1cccs1 (configuration not stated),15,-12,nt,nt,46*
CCS(=O)(=O)N1CCN(c2c(Cl)cccc2[N+](=O)[O-])CC1,-4,-3,nt,nt,5
O=C(Nc1cccnc1)Nc1ccc(Br)cc1Cl,-10,3,18,104,35*
Cc1ccc(-c2nnc(-c3cccc(NC(=O)c4cccs4)c3)o2)cc1,9,-6,nt,nt,-1
C=C(C)Cn1c(N2CCC(Cc3ccccc3)CC2)nc2c1c(=O)[nH]c(=O)n2C,12,-7,92*,63,54*
Cc1ccccc1Cn1c2ccccc2c2cnn(CC(=O)N3CCN(c4ccccc4)CC3)c(=O)c21,0,-11,nt,nt,42*
COc1cc(Br)cc(CN2CCN(C/C=C/c3ccccc3)CC2)c1O,19,12,49,121,16
CCOc1cc(S(=O)(=O)Nc2cc(C)cc(C)c2)ccc1Cl,-14,8,nt,nt,39*
COc1ccc(C2C=C(c3ccccc3)Nc3nc(CCCO)nn32)cc1 (configuration not stated),-1,2,-4,132,5
COc1ccc(C)cc1NC(=O)C1CCCN(S(=O)(=O)c2c(C)noc2/C=C/N(C)C)C1 (configuration not stated),nt,nt,-14,77,nt
C=CCn1c(=O)c(C(=O)Nc2ccccc2OC)c(O)c2ccccc21,nt,nt,-7,83,nt
SMILES,PostGolgi yeast,Ecoli WT expand,tolC growth inh,Her2 expr inh,PostGolgi ctrl
CCN(CC)CCCN(Cc1cc2ccc(C)c(C)c2[nH]c1=O)C(=O)NC1CCCCC1,1,7,nt,nt,7
CCCCNC(=O)Nc1ccnn1C1CCCCC1,1,7,7,122,-2
Cc1cccc(OCCn2c(NC(=O)c3ccco3)nc3ccccc32)c1,3,-6,98*,64,51*
O=S(=O)(NCc1cn2ccsc2n1)c1ccc2c(c1)OCCO2,1,-2,3,108,4
O=C(Nc1cccnc1)c1ccc(COc2cc(Cl)ccc2Cl)o1,13,-7,nt,nt,60*
CCOC(=O)COc1ccc(/C=C/[N+](=O)[O-])c(OCC(=O)OCC)c1,-5,4,nt,nt,5
Cc1nc(N)c(C#N)c(-c2ccccc2)c1C,-1,-5,-2,89,31*
CCOC(=O)c1c(-c2cccs2)csc1NC(=O)CN1CC(C)OC(C)C1 (configuration not stated),-3,-15,68*,116,43*
CC(C)N(Cc1ccccc1)S(=O)(=O)N(C)C,4,13,3,105,-2
Cc1ccc2c(c1)c1ncnc(N3CCC4(CC3)OCCO4)c1n2C,-2,4,18,87,19
COc1ccc(Nc2nc(N3CCCC3)c3ccccc3n2)cc1,0,20,76*,-5.6*,7
